Compound activity as filed in PubChem BioAssay.
A selection: hits, their analogues and other compounds. The true share with any hit is near 1.8%.
Efflux pump mplx = inhibitors of Candida efflux pumps in yeast, primary screen, S. cerevisiae, Nile Red, multiplex; 330,000 compounds, 0.44% hits; S. cerevisiae Candida pump triplex; inhibition, % at 10 µM;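 active means plate passing quality check with inhibition over a set limit, or well fluorescence over plate mean plus 4 SD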;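 further: Nile Red retained in pooled yeast measured as flow cytometry median fluorescence; higher means more Nile Red kept so more efflux inhibition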
C2C12 statin = suppressors of statin myotoxicity in C2C12 myotubes, primary screen, cell-based, single point, plate reader. 330,000 compounds, 0.78% hits. AID 602340, 2012. rescue of ATP level, % at 7.49 µM. C2C12 myotubes + simvastatin, ATP luminescence, 48 h; scaled: DMSO 0, geranylgeraniol control 100;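 active means mean ATP rescue above about 67%, or every replicate alone reaching that limit, limit read from the data, passing the limit was not always enough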;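 further: myotubes were challenged with 10 µM simvastatin during compound exposure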
SUMO Mot1 rescue = yeast Mot1-301 growth rescue at high temperature, primary screen, SUMOylation pathway inhibitor project, S. cerevisiae, ATP luminescence, 38.5C | S. cerevisiae Mot1-301 growth rescue; percent above DMSO median, 100 means doubled | growth rescue, % at 18.8 µM | 320,000 compounds, 1% hits;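 active means every valid replicate shows activation above 250% relative to neutral control wells; inactive means the rest, any valid replicate at or below 250%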
Cneo AK release = Cryptococcus neoformans cell lysis inducers, primary screen, AK release luminescence, single concentration | C. neoformans lysis, adenylate kinase release luminescence, 4 h; normalised: neutral wells 0, clomiphene wells 100 | 360,000 compounds, 0.2% hits | lysis activity, % at 15 µM | AID 651654, 2012;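 active means mean lysis activity across replicates of at least 80%, whatever share of replicates individually reach that level; inactive means mean lysis activity below 80%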
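Assay system: log-phase C. neoformans yeast / Quantity: yeast cell density of 5 × 10^6 cells/mL / Medium: fresh YPD growth medium / Compound: single dose / Timing: static 4 h at 37 °C with compound, 1 h detection / Measured by: adenylate kinase release luminescence / Read-out: lysis from increased AK signal / Benchmarks: Clomiphene as positive lysis control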
Mot1 SUMO dose = growth restoration of Mot1-301 yeast on galactose, dose response, SUMO pathway inhibitor project, whole organism, S. cerevisiae, ATP luminescence, cherry-picked samples; shares compounds with SUMO Mot1 rescue; S. cerevisiae Mot1-301 galactose growth, 24 h; -100 = growth of slx-deleted rescue strain; growth activity, percent, % at 42 µM; 2,300 tested, under 10 active; AID 493004, 2010;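 active means Signal drops as the depositor expects, and the fitted half-maximal dose is no more than ten times the top valid tested dose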;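 further: more negative values mean stronger growth rescue toward the control strain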
Of the large screens only hits and unclear results are named; the others gave an inactive call (follow-up assays come after a bar, where shown).

CNC(=O)Nc1cccc(C(F)(F)F)c1	none
Cc1noc(C)c1NC(=O)N(C)C[C@H]1Oc2c(NC(=O)Nc3cccc4ccccc34)cccc2C(=O)N([C@H](C)CO)C[C@@H]1C	none (no result: Efflux pump mplx, SUMO Mot1 rescue)
O=C(COC(=O)C1CCC1)Nc1cc(S(=O)(=O)N2CCOCC2)ccc1Cl	none (no result: Efflux pump mplx, SUMO Mot1 rescue)
O=C(CSc1ncnc2nc[nH]c12)Nc1ccccc1C(F)(F)F	SUMO Mot1 rescue 727 | Mot1 SUMO dose inactive
CCOc1ccc(CN(C)C(C)C(=O)NCc2ccccc2)cc1 (centres undefined)	SUMO Mot1 rescue 401 | Mot1 SUMO dose inactive
COc1ccccc1CC(=O)N1CCOCC1	SUMO Mot1 rescue 878 | Mot1 SUMO dose inactive
COc1cccc(C(=O)Nc2cccc(-c3nc4ncccc4o3)c2C)c1	none
Cc1ccccc1-n1c(C)nnc1SC(C)C(=O)NCC1CCCO1 (centres undefined)	none (no result: SUMO Mot1 rescue)
CCOC(=O)C1=C(N)c2ccccc2CC1C1CCCC1 (centres undefined)	SUMO Mot1 rescue 552 (no result: C2C12 statin) | Mot1 SUMO dose inactive
CCOc1ccc(C(=O)NNC2CC(=O)N(CCc3ccccc3)C2=O)cc1OC (centres undefined)	SUMO Mot1 rescue 737 (no result: C2C12 statin) | Mot1 SUMO dose inactive
COc1cc(C(=O)NCCC2=CCCCC2)ccc1OC1CCN(C(C)=O)CC1	SUMO Mot1 rescue 547 | Mot1 SUMO dose inactive
CC1C/C(=C/c2ccco2)C(=O)/C(=C/c2ccco2)C1 (centres undefined)	none (no result: C2C12 statin, Cneo AK release)
CCn1ncc(Br)c1C(=O)Nc1ccc(OC(F)(F)F)cc1	SUMO Mot1 rescue 451 | Mot1 SUMO dose inactive
Nc1cccc2cc(S(=O)(=O)O)ccc12	none (no result: Efflux pump mplx, SUMO Mot1 rescue)
CC(=O)c1ccc(OCC(O)COc2ccc(C(C)=O)cc2)cc1	none
O=C(O)c1ccc(COc2c(F)c(F)cc(F)c2F)cc1	SUMO Mot1 rescue active | Mot1 SUMO dose inactive
O=S(=O)(c1ccc(S(=O)(=O)N2CCCC2)cc1)N1CCCCC1	SUMO Mot1 rescue 683 (no result: C2C12 statin, Cneo AK release) | Mot1 SUMO dose inactive
C[C@H]1CCCCO[C@H](CN(C)C(=O)Cc2ccccc2)[C@@H](C)CN([C@@H](C)CO)C(=O)c2cc(NC(=O)c3ccncc3)ccc2O1	none (no result: Efflux pump mplx, C2C12 statin, SUMO Mot1 rescue)
COc1ccc(/C=C/C(=O)NC(=S)Nc2ccccn2)cc1	SUMO Mot1 rescue 900 | Mot1 SUMO dose inactive
COc1ccc(-c2nnc(SCc3c(C)noc3C)o2)cc1	none (no result: C2C12 statin, Cneo AK release)
O=C(COC(=O)c1c(F)cccc1F)c1ccc[nH]1	SUMO Mot1 rescue 596 (no result: C2C12 statin, Cneo AK release) | Mot1 SUMO dose inactive
C[C@H]1CN([C@@H](C)CO)C(=O)c2cc(C3=CCCCC3)cnc2O[C@@H]1CN(C)Cc1ccccc1C(=O)O	none (no result: Efflux pump mplx, SUMO Mot1 rescue)
O=C(CSc1ccc(-c2ccco2)nn1)NCc1ccccc1Cl	none (no result: C2C12 statin)
O=C(NC1CC1)c1ccc(-c2ccc3nccn3c2)cc1	none (no result: Efflux pump mplx, SUMO Mot1 rescue)
CC1(C)Oc2ccc3ccc(=O)oc3c2/C(=C/Nc2ccc(O)cc2)C1=O	SUMO Mot1 rescue 984 | Mot1 SUMO dose inactive
CNC(=O)Nc1cc(NC(=O)NC)cc(C(F)(F)F)c1	SUMO Mot1 rescue 586 (no result: C2C12 statin) | Mot1 SUMO dose inactive
CCn1c(N2CCN(C(=O)C34CC5CC(CC(C5)C3)C4)CC2)nc2ccccc21	SUMO Mot1 rescue 389 | Mot1 SUMO dose inactive
CN1CCCN(CC(O)COCc2cccs2)CC1 (centres undefined)	none (no result: SUMO Mot1 rescue)
C[C@H](CO)N1C[C@H](C)[C@H](CN(C)C(=O)NC2CCCCC2)Oc2ccc(NC(=O)CCN3CCOCC3)cc2C1=O	none (no result: Efflux pump mplx, SUMO Mot1 rescue)
COc1cccc(C2/C(=C(/O)c3ccccc3)C(=O)C(=O)N2Cc2ccco2)c1 (centres undefined)	SUMO Mot1 rescue 497 (no result: C2C12 statin) | Mot1 SUMO dose inactive
O=C(OCc1ccc(C(=O)c2ccccc2)cc1)c1cccc(-c2nnc(-c3ccccc3)o2)c1	none
COc1ccc(-c2ccc(-c3noc(-c4ccccc4C)n3)c(OC)n2)cc1	none
Cc1cc2c([nH]c3ccccc32)c(C)n1	none
CSc1ccccc1NC(=O)COc1nsnc1N1CCOCC1	SUMO Mot1 rescue 413 | Mot1 SUMO dose inactive
NC(=O)NC(=O)CSc1nc(C2CCCCC2)n(-c2ccccc2)n1	SUMO Mot1 rescue 685 (no result: C2C12 statin, Cneo AK release) | Mot1 SUMO dose inactive
CN(Cc1ccccc1)c1ccc(S(=O)(=O)N2CCC(C(=O)O)CC2)cc1[N+](=O)[O-]	SUMO Mot1 rescue 550 | Mot1 SUMO dose inactive
O=C1C(=O)N(Cc2ccccc2)C(c2cccc(O)c2)/C1=C(\O)c1ccc2c(c1)OCCO2 (centres undefined)	none
CS(=O)(=O)c1ccc(Cl)c(NC(=O)COC(=O)COc2ccc3c(c2)CCC3)c1	none (no result: Cneo AK release)
Cc1c(=O)n(OCc2ccccn2)c2ccccc2[n+]1[O-]	SUMO Mot1 rescue 946 | Mot1 SUMO dose inactive
Cc1cccc(C=Nc2ccc3c4c(cccc24)CC3)c1O	none (no result: C2C12 statin, Cneo AK release)
CC(C)[C@H](NC(=O)Nc1ccc2c(c1)OCCO2)C(=O)O	none
OC(COCc1cccs1)CN1CCCCCC1 (centres undefined)	SUMO Mot1 rescue active | Mot1 SUMO dose inactive
COc1ccc(C(=O)OCC(=O)c2ccccc2)cc1S(=O)(=O)N1CCOCC1	SUMO Mot1 rescue active | Mot1 SUMO dose inactive
CC1=C/C(=N\OS(=O)(=O)c2ccccc2)C(C(C)C)=CC1=O	SUMO Mot1 rescue 413 (no result: C2C12 statin, Cneo AK release) | Mot1 SUMO dose inactive
C=CCn1c(=N)c(C(=O)NCCCOC)cc2c(=O)n3ccccc3nc21	SUMO Mot1 rescue 603 (no result: C2C12 statin) | Mot1 SUMO dose inactive
Cc1sc(NC(=O)c2ccco2)c(C(c2ccc(F)cc2)N2CCN(C)CC2)c1C (centres undefined)	SUMO Mot1 rescue 405 (no result: C2C12 statin, Cneo AK release) | Mot1 SUMO dose inactive
COC(=O)c1ccncc1C(=O)Nc1ccc(Oc2ncc(C(F)(F)F)cc2Cl)cc1	SUMO Mot1 rescue 369 (no result: C2C12 statin, Cneo AK release) | Mot1 SUMO dose inactive
COC(=O)Cn1cc(/C=N/NC(=O)c2ccc(C#N)cc2F)c2ccccc21	none
Cc1ccc(NC(=O)CC2CS(=O)(=O)CC2CC(=O)Nc2ccc(C)c(C)c2)cc1C (centres undefined)	SUMO Mot1 rescue 440 | Mot1 SUMO dose inactive
CC(=O)N(C)C[C@H]1Oc2ncc(C#Cc3ccccc3)cc2C(=O)N([C@@H](C)CO)C[C@@H]1C	none (no result: Efflux pump mplx, SUMO Mot1 rescue)
O=C(CCCc1nc(-c2ccc(Cl)cc2)no1)NC1CCCCC1	SUMO Mot1 rescue 861 | Mot1 SUMO dose inactive
C/C(N)=C(/C#N)C(=O)CSc1nc(C2CCCCC2)n(-c2ccccc2)n1	none
C[C@@H]1CN([C@@H](C)CO)C(=O)Cc2cc(NC(=O)c3ccncc3)ccc2O[C@@H]1CN(C)Cc1ccc(-c2ccccc2)cc1	none (no result: Efflux pump mplx, SUMO Mot1 rescue)
CC(=O)n1cc([C@@H]2C=C(C(=O)O)O[C@H](OCc3ccc(CO)cc3)C2)c2ccccc21	none
Cc1ccc(CN2CC(C(=O)NC3CCCC(C)C3C)CC2=O)cc1 (centres undefined)	none
Cc1ccc(C(=O)Nc2nc3c(s2)CCCC3)o1	none
Cc1ccc2nc(N/N=C/c3ccccc3F)nc(-c3ccccc3)c2c1	SUMO Mot1 rescue 473 (no result: C2C12 statin) | Mot1 SUMO dose inactive
COCCCNC(=O)c1cc2cc([N+](=O)[O-])cc(OC)c2oc1=O	SUMO Mot1 rescue 406 | Mot1 SUMO dose inactive
